Screens as filed in PubChem.
KCNQ1 block = blocks the human KCNQ1 potassium channel; P51787; CHO-K1 KCNQ1, FluxOR thallium flux fluorescence; hits give high values; B-score at 10 µM; actives 1.3% (n = 310,000); AID 2642;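 active = compounds whose thallium flux B-score, printed positive for inhibition, exceeds three library SD while starting fluorescence stays within three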;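 note: channel opened by potassium depolarization with thallium stimulus after 20 min compound exposure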
Kir21 inh = Kir2.1 (mouse) channel inhibition | AID 1672 | actives 0.85% (n = 310,000) | HEK293-Kir2.1, FluxOR thallium flux fluorescence; hits give low values | B-score at 10 µM;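 active = fluorescence ratio B-score at or below minus 3 SD of library scores, with starting-brightness B-score within 2 SD, cut at about -4.2 in these data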;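 note: channel flux triggered by added potassium and thallium sulfate stimulus; B-score of peak minus minimum fluorescence over baseline after thallium stimulus; more negative B-score means stronger Kir2.1 block with less thallium influx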
Target sequence (P35561 whole entry, looked up): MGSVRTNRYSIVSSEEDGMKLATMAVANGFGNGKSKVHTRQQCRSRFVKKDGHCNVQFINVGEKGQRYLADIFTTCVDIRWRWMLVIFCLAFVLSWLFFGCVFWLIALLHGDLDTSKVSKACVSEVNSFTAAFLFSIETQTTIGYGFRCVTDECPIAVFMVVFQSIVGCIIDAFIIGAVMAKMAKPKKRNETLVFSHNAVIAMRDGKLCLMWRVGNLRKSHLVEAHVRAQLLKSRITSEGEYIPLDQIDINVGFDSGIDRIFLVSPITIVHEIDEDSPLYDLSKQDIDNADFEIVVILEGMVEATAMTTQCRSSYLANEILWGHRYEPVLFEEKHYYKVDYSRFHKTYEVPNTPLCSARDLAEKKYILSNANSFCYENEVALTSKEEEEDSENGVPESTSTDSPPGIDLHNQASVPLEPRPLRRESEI
KCNQ1 act = potentiators or activators of human KCNQ1 potassium channel | P51787 | CHO-K1 KCNQ1, thallium flux FluxOR fluorescence; hits give high values | B-score at 10 µM | actives 0.35% (n = 310,000) | AID 2648;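 active = fluorescence ratio B-score, a plate-corrected score, at least three library SD, with initial intensity B-score within 5 SD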
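System: CHO-K1 cells stably expressing KCNQ1 / Medium: assay buffer for compound exposure, DMSO matched across wells / Reagent: thallium- and potassium-containing depolarizing buffer / Compound: one concentration, matched DMSO / Incubation: 20 min compound pretreatment at room temperature / Measured by: kinetic FluxOR fluorescence, 10 s baseline plus 110 s post-stimulus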
KCNK9 inh = inhibitors of human KCNK9 two-pore domain potassium channel | B-score at 10 µM | AID 488922 | HEK293 KCNK9, FluxOR thallium flux fluorescence; hits give low values | Q9NPC2 | actives 1.2% (n = 310,000);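 active = ratio B-score over 3 SD below the library mean, with starting fluorescence within 5 SD of its mean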;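 note: negative B-score means less thallium flux so channel inhibition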
hERG rescue = compounds protecting human hERG from proarrhythmic drug block; activation (rescue from dofetilide block), less the hit threshold, % at 10 µM; actives 0.51% (n = 310,000); CHO-hERG, FluxOR thallium flux, dofetilide IC70 present; Q12809;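 active = activation above the mean of controls blocked by dofetilide plus 5 SD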;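 note: thallium influx through hERG after potassium depolarization seen as dye fluorescence rise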
KCNK3 inh = human KCNK3 channel inhibition, primary screen; CHO-KCNK3 thallium flux, FluxOR fluorescence; hits give low values; B-score at 10 µM; actives 0.84% (n = 340,000); AID 602410;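 active = B-score under library mean minus 4 SD, starting fluorescence ratio at most library mean plus 5 SD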;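 note: more negative B-score means stronger inhibition of thallium flux through KCNK3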
KCNK9 block conf = confirmation of human KCNK9 potassium channel inhibitors | shares compounds with KCNK9 inh | HEK293 KCNK9 cells, FluxOR thallium flux fluorescence | actives 43% (n = 4,900) | inhibition, % at 10 µM;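 active = thallium signal inhibited by more than 5 SD of the compound-free buffer control wells, on both duplicate plates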;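 note: 0% = assay buffer control wells without compound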
Kir21 sel = tests whether KCNK9 modulators also affect mouse Kir2.1; actives 4% (n = 4,900); shares compounds with KCNK9 inh; Kir2.1 cells, FluxOR thallium flux fluorescence; inhibition, % at 10 µM;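 active = thallium signal drop more than 5 SD beyond the mean of the no-compound control wells, seen in both duplicate plates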;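 note: signal is fluorescence rise after thallium addition divided by baseline fluorescence; plate controls were assay buffer only for no effect and full block by chlorpromazine control for full effect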
HEK293 Tl ctr = second check of KCNK9 modulator effects in non-induced HEK293 cells | shares compounds with KCNK9 inh | FluxOR thallium flux | inhibition, % at 10 µM | actives 40% (n = 4,900);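 active = thallium signal drop beyond 5 SD of the untreated control mean, on both duplicate plates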;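 note: plate controls were buffer only IC0 wells for no effect and SID17386958 at its maximal inhibitory level for full effect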
KCNK3 inh conf = human KCNK3 channel inhibition, confirmation assay; shares compounds with KCNK3 inh; CHO-KCNK3 thallium flux, FluxOR fluorescence; 0% buffer, 100% carvedilol maximal block; ratio percent of control, % at 10 µM; actives 99% (n = 2,400); AID 651638;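 active = ratio percent of control, averaged over triplicates, above buffer control mean plus 5 SD, cut at about 64% in these data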;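 note: ratio is the fluorescence rise from min to max over baseline after thallium stimulus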
KCNK3 noninduced = activity in cells without induced KCNK3 expression; actives 40% (n = 2,400); thallium flux ratio (lower = more inhibition) at 10 µM; non-induced KCNK3 parental cells, FluxOR thallium flux; hits give low values; shares compounds with KCNK3 inh;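 active = thallium flux ratio, averaged over three wells, more than 5 SD below the buffer control mean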;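 note: host cells are CHO cells without KCNK3 induction; ratio is peak minus trough fluorescence over baseline then normalized to buffer controls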
* marks the source's active call; other numbers are inactive results; i = inactive; / = no result given. In the library only some 3.8% were active in any assay of this set; here they are far more common.

SMILES	KCNQ1 block	Kir21 inh	KCNQ1 act	KCNK9 inh	hERG rescue	KCNK3 inh	KCNK9 block conf	Kir21 sel	HEK293 Tl ctr	KCNK3 inh conf	KCNK3 noninduced
CCC(C)(C)n1nnnc1CN(Cc1ccc(Cl)cc1)Cc1ccco1	i	-5.1*	i	-11*	-16	i	54%*	i	40%*	126*	0.16*
Cc1ccc(NC(=O)c2cccs2)cc1NC(=O)c1ccccc1Cl	i	0.54	i	i	-4	i	/	/	/	/	/
CC1(c2nnc(-c3ccc(F)cc3)o2)CC(c2c(Cl)cccc2Cl)=NO1 (stereo not given)	i	-0.05	i	i	-7	i	/	/	/	/	/
Cc1cccc(-c2nnc(-c3cccc(NC(=O)Cc4cccs4)c3)o2)c1	i	-0.13	i	-17*	0	-16*	54%*	i	30%*	148*	0.14*
O=C(CSc1nnc(-c2ccncc2)n1Cc1ccco1)Nc1ccccc1Cl	i	-2.7	i	i	-15	i	/	/	/	/	/
CC(C)Cc1cc(C(=O)N2CCCC(C(=O)c3cc(F)ccc3F)C2)no1 (stereo not given)	i	0.3	i	i	-5	i	i	i	i	/	/
COC(=O)c1c(NS(=O)(=O)c2ccc(C)cc2)sc2c1CCC(C)C2 (stereo not given)	/	/	/	/	/	i	/	/	/	/	/
O=C(CC(CC(=O)c1ccccc1)c1ccncc1)c1ccccc1	/	/	/	/	/	i	/	/	/	/	/
CCOC(=O)c1sc(-c2ccccc2)cc1NC(=O)CSc1nnnn1C	i	2	i	-11*	-6	-12*	52%*	i	34%*	87*	i
Fc1ccccc1CSc1nncn1NC/C=C/c1ccccc1	i	-1	i	i	-15	i	/	/	/	/	/
CC(Oc1cccc(Cl)c1)C(=O)Nc1cc(S(=O)(=O)N2CCOCC2)ccc1N1CCCC1 (stereo not given)	i	-0.93	i	i	-16	i	/	/	/	/	/
O=C(CNC(=O)OCc1ccccc1)NCC(=O)Oc1ccc([N+](=O)[O-])cc1	/	/	/	/	/	i	/	/	/	/	/
O=C(C1CC1)N1CCN=C1SCc1ccccc1Cl	i	0.3	i	i	-5	i	/	/	/	/	/
O=C(O)CN1C(=O)/C(=C\c2cc(Br)ccc2OCc2ccc(Cl)cc2Cl)SC1=S	i	1.1	i	i	-13	i	/	/	/	/	/
CCOC(=O)c1cc(-c2ccccc2)sc1NC(=O)CSc1nnnn1C	i	-0.93	i	-9.6*	-7	-11*	54%*	i	32%*	104*	i
Cc1ccc(S(=O)(=O)N2CCC(=O)N(CCOCc3cccc(C)c3)CC2)cc1	i	-1.7	i	i	-10	i	i	i	i	/	/
CCOC(=O)CNC(=O)C12CC3CC(C1)CC(c1ccc(C)cc1)(C3)C2	i	0.3	i	i	-20	i	i	i	i	/	/
COc1ccc(-c2cccc(NC(=O)c3cccs3)c2)nn1	i	0.54	i	-9.1*	-16	-10*	35%*	i	i	96*	i
COc1ccc(NC(=O)c2sccc2SCc2cccc(C(F)(F)F)c2)cc1	i	-4.5*	i	-16*	-5	-9.1*	54%*	34%*	40%*	118*	i
